Source: publication PMC6748665 (Journal of Medicinal Chemistry, 2019)
Where two headings read alike, the source gives them in different places.

How the values were obtained:
PaTrmD [1] = target: T1, PaTrmD (Pseudomonas aeruginosa, UniProt Q9HXQ1); assay: TrmD inhibitor assay; assay type: biochemical; conditions: for reduction of enzyme inhibitory activity compared with the alkyl chain: ethylene glycol substituents
T1 sequence (Q9HXQ1 5-250): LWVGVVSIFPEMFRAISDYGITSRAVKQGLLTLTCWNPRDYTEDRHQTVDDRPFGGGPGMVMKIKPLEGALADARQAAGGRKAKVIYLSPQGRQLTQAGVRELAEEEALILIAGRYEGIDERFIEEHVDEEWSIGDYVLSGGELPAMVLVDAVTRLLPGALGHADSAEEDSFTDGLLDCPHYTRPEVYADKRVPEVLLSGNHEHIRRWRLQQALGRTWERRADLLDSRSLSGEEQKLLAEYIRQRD
Summary of the method: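 E. coli-expressed PaTrmD (IMAC and size-exclusion purified, 8 nM) was preincubated 15 min at ambient temperature with serially diluted inhibitor (0–500 μM). Reaction buffer was 50 mM Tris-HCl pH 8.0, 80 mM NaCl, 1 mM MgCl2, 0.5 mM DTT and 0.01% Triton X-100, with 2 μM SAM and 0.5 μM in vitro-transcribed tRNALeu(CAG). Reactions ran 45 min at 37 °C. SAH was detected by MTase-Glo luminescence against an SAH standard curve.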

PaTrmD [2] = target: T1, PaTrmD; assay: Surface plasmon resonance; assay type: binding; conditions: SPR
PaTrmD [3] = target: T1, PaTrmD; assay: Thermal stability; assay type: binding
PaTrmD [4] = target: T1, PaTrmD; conditions: ref 15 (Hill et al.); cited from earlier work
SaTrmD = target: T2, SaTrmD (Staphylococcus aureus, UniProt Q2FZ43); conditions: cited from earlier work
T2 sequence (Q2FZ43 1-245): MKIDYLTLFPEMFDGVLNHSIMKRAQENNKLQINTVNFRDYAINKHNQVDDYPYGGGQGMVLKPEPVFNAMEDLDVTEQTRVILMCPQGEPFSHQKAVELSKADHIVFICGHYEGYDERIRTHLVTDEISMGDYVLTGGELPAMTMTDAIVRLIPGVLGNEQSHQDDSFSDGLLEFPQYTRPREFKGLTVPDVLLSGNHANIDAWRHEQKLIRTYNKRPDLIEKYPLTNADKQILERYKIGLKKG

bacteria = conditions: in words; cited from earlier work
[5] = test system: collection of Gram-positive and Gram-negative bacteria; assay: Single-dose; assay type: cell-based; conditions: against Gram-positive bacteria and mycobacteria; single dose 100 μM
[6] = PaTrmD, O^6-substituted thienopyrimidinones, NA = not active up to 50 μM

Compound: 4-(Hexyloxy)-N-(4-((octylamino)methyl)benzyl)thieno[2,3-d]pyrimidine-5-carboxamide [Compound 44]
- IC50 (PaTrmD [1]; [6]): > 50 µM

Compound: 4-Methoxy-N-(4-(morpholinomethyl)benzyl)thieno[2,3-d]pyrimidine-5-carboxamide [Compound 45]
- IC50 (PaTrmD [1]; [6]): > 50 µM

Compound: NC1CCN(Cc2ccc(CNC(=O)c3csc4nc[nH]c(=O)c34)cc2)CC1 [AZ51]
- faster on-rate (association rate) compared to SAH (PaTrmD [2]; PaTrmD): ~2 fold
- slower off-rate (dissociation rate) compared to SAH (PaTrmD [2]; PaTrmD): ~30 fold
- Tm higher than thermostabilization conferred by SAH (PaTrmD [3]): 17 °C
- IC50 (PaTrmD [4]): 0.039 µM
- IC50 (SaTrmD): 1.2 µM
- antibacterial activity (bacteria): lacked antibacterial activity

Compound: O=C(NCc1ccc(CN2CCCCC2)cc1)c1csc2nc[nH]c(=O)c12 [Compound 9, 4-Oxo-N-(4-(piperidin-1-ylmethyl)benzyl)-3,4-dihydrothieno[2,3-d]pyrimidine-5-carboxamide]
- reduction of inhibitory activity compared with AZ51 (PaTrmD [1]; PaTrmD): 6–16 fold

Compound: O=C(NCc1ccc(CN2CCOCC2)cc1)c1csc2nc[nH]c(=O)c12 [Compound 10, N-(4-(Morpholinomethyl)benzyl)-4-oxo-3,4-dihydrothieno[2,3-d]pyrimidine-5-carboxamide]
- reduction of inhibitory activity compared with AZ51 (PaTrmD [1]; PaTrmD): 6–16 fold

Compound: O=C(NCc1ccc(CNCc2ccccc2)cc1)c1csc2nc[nH]c(=O)c12 [Compound 14, N-(4-((Benzylamino)methyl)benzyl)-4-oxo-3,4-dihydrothieno[2,3-d]pyrimidine-5-carboxamide]
- TrmD inhibitory activity (in words) (PaTrmD [1]; PaTrmD): submicromolar activity

Compound: CCCCCCCCNCc1ccc(CNC(=O)c2csc3nc[nH]c(=O)c23)cc1 [Compound 15, N-(4-((Octylamino)methyl)benzyl)-4-oxo-3,4-dihydrothieno[2,3-d]pyrimidine-5-carboxamide]
- IC50 (PaTrmD [1]): 0.02 ± 0.01 µM
- increase of IC50 when tRNA concentration was increased (PaTrmD [1]; PaTrmD, tRNA competition assay, from 0.02 to 0.26 μM): 13 fold
- higher binding affinity (KD) to PaTrmD compared with AZ51 (PaTrmD [2]): ~50 fold
- growth inhibitory activity at 100 μM [5]: showed growth inhibitory activity

Compound: O=C(NCc1ccc(CNC2CCCCC2)cc1)c1csc2nc[nH]c(=O)c12 [Compound 16, N-(4-((Cyclohexylamino)methyl)benzyl)-4-oxo-3,4-dihydrothieno[2,3-d]pyrimidine-5-carboxamide]
- TrmD inhibitory activity (in words) (PaTrmD [1]; PaTrmD): submicromolar activity

Compound: O=C(NCc1ccc(CNC23CC4CC(CC(C4)C2)C3)cc1)c1csc2nc[nH]c(=O)c12 [Compound 17, N-(4-((((3s,5s,7s)-Adamantan-1-yl)amino)methyl)benzyl)-4-oxo-3,4-dihydrothieno[2,3-d]pyrimidine-5-carboxamide]
- TrmD inhibitory activity (in words) (PaTrmD [1]; PaTrmD): submicromolar activity

Compound: CCCCCCCCN(Cc1ccccc1)Cc1ccc(CNC(=O)c2csc3nc[nH]c(=O)c23)cc1 [Compound 20, N-(4-((Benzyl(octyl)amino)methyl)benzyl)-4-oxo-3,4-dihydrothieno[2,3-d]pyrimidine-5-carboxamide]
- TrmD inhibitory activity (in words) (PaTrmD [1]; PaTrmD): nearly abolished

Compound: CCCCCCCCCCNCc1ccc(CNC(=O)c2csc3nc[nH]c(=O)c23)cc1 [Compound 23, N-(4-((Decylamino)methyl)benzyl)-4-oxo-3,4-dihydrothieno[2,3-d]pyrimidine-5-carboxamide]
- growth inhibitory activity at 100 μM [5]: showed growth inhibitory activity

Compound: CCCCCCCCCCCCNCc1ccc(CNC(=O)c2csc3nc[nH]c(=O)c23)cc1 [Compound 24, N-(4-((Dodecylamino)methyl)benzyl)-4-oxo-3,4-dihydrothieno[2,3-d]pyrimidine-5-carboxamide]
- growth inhibitory activity at 100 μM [5]: showed growth inhibitory activity

Compound: O=C(NCc1ccc(CNCCOCCO)cc1)c1csc2nc[nH]c(=O)c12 [Compound 25, N-(4-(((2-(2-Hydroxyethoxy)ethyl)amino)methyl)benzyl)-4-oxo-3,4-dihydrothieno[2,3-d]pyrimidine-5-carboxamide]
- reduction of enzyme inhibitory activity compared with the alkyl chain (PaTrmD [1]; PaTrmD): 4–8 fold

Compound: CCOCCOCCNCc1ccc(CNC(=O)c2csc3nc[nH]c(=O)c23)cc1 [Compound 26, N-(4-(((2-(2-Ethoxyethoxy)ethyl)amino)methyl)benzyl)-4-oxo-3,4-dihydrothieno[2,3-d]pyrimidine-5-carboxamide]
- reduction of enzyme inhibitory activity compared with the alkyl chain (PaTrmD [1]; PaTrmD): 4–8 fold

Compound: N-(4-((Benzylamino)methyl)benzyl)-4-methoxythieno[2,3-d]pyrimidine-5-carboxamide [Compound 39]
- IC50 (PaTrmD [1]; [6]): > 50 µM

Compound: N-(4-((Benzylamino)methyl)benzyl)-4-propoxythieno[2,3-d]pyrimidine-5-carboxamide [Compound 40]
- IC50 (PaTrmD [1]; [6]): > 50 µM

Compound: N-(4-((Octylamino)methyl)benzyl)-4-propoxythieno[2,3-d]pyrimidine-5-carboxamide [Compound 43]
- IC50 (PaTrmD [1]; [6]): > 50 µM

Compound: N-(4-(Morpholinomethyl)benzyl)-4-propoxythieno[2,3-d]pyrimidine-5-carboxamide [Compound 46]
- IC50 (PaTrmD [1]; [6]): > 50 µM
